Experimental data pooled from the literature.
Lines come from different studies, so protocols differ.
Target: 5'-AMP-activated protein kinase catalytic subunit alpha-1 (PRKAA1, Homo sapiens, UniProt Q13131)
Method: competition with immobilised ligand

FC(F)(F)Oc1cccc(-c2cnc3ccc(-c4ccncc4)nn23)c1
remaining binding (cell-free assay; 5 µM): 96%

CN(C)C(=O)Cn1cc(-c2nc(C3(c4ccc(-c5cnc(N)nc5)cc4)CC3)no2)cn1
remaining binding (cell-free assay; 1 µM): 98%

CNC(=O)[C@@H]1CC[C@@H](n2c(-c3ccc4cnccc4c3)nc3ccc(C(=O)NCc4cccc(C(N)=O)c4)cc32)C1
remaining binding (binding; 1 µM): 84%

CS(=O)(=O)c1cc(C2(NC(=O)c3cncc4c3cnn4-c3ccc(F)cc3)CC2)ccn1
remaining binding (cell-free assay; 1 µM): 99%

O=C(c1ccc(Nc2ncc(Cl)c(-c3cc4ccccc4s3)n2)cc1)N1CCC(N2CCCC2)CC1
remaining binding (binding; 1 µM): 5.7%

N[C@@H]1CCN(c2nccc(-c3cnn4ncccc34)n2)C1
remaining binding (binding; 1 µM): 95%

CCN1CCN(Cc2ccc(C(=O)Nc3ccc(C)c(Oc4ccc5c(c4)CC(=O)N5)c3)cc2C(F)(F)F)CC1
remaining binding (binding; 1 µM): 100%

O=C(NCC1CCOCC1)c1n[nH]cc1NC(=O)c1c(F)cccc1F
remaining binding (binding; 1 µM): 93%

O=C(c1ccc(Nc2ncc(Cl)c(-c3ccc(Cl)s3)n2)cc1)N1CCC(N2CCCC2)CC1
remaining binding (binding; 1 µM): 8.1%

CN(C)c1nccc(-c2cnc3ncccn23)n1
remaining binding (binding; 1 µM): 100%

C[C@H](NC(=O)c1cnc2n1[C@](C)(Cc1ccc(C#N)cc1)C(=O)N2c1cc(Cl)c(F)c(Cl)c1)C(=O)NC1(c2ccccn2)CC1
remaining binding (cell-free assay; 1 µM): 100%

F[C@@H]1CCN(c2nccc(-c3cnn4ncccc34)n2)C1
remaining binding (binding; 1 µM): 85%

Cc1cnc(Nc2ccc(C(=O)N3CCC(N4CCCC4)CC3)cc2)nc1-c1cc2ccccc2s1
remaining binding (binding; 1 µM): 7.9%

CN(CCCC(F)(F)F)c1nccc(-c2cnn3ncccc23)n1
remaining binding (binding; 1 µM): 100%

O=C(NC[C@@H]1[C@H]2CN(C(=O)OCc3cc(C(F)(F)F)cc(C(F)(F)F)c3)C[C@@H]12)c1ccc2[nH]nnc2c1
remaining binding (cell-free assay; 1 µM): 100%

CN(C)c1ncc(F)c(-c2cnn3ncccc23)n1
remaining binding (binding; 1 µM): 48%

NS(=O)(=O)c1cc(NC(=O)C2(c3ccccc3Cl)CC2)ccc1Oc1cccc(Cl)c1
remaining binding (cell-free assay; 1 µM): 80%

C[C@@H]1CCN(c2nccc(-c3cnn4ncccc34)n2)C1
remaining binding (binding; 1 µM): 99%

O=C(Nc1cnc(Oc2ccc(F)cc2)nc1)N1CCc2ncccc2[C@@H]1c1ccc(F)cc1
remaining binding (cell-free assay; 1 µM): 88%

COc1cnc(Nc2cccc(S(N)(=O)=O)c2)nc1N1CCN(c2ccccc2)C(=O)C1
remaining binding (binding; 1 µM): 100%

C[C@@H](c1ccc(-n2cnc3c(N)ncnc32)cc1)N1CCc2nn(C)c(Cc3ccccc3)c2C1=O
remaining binding (binding; 0.1 µM): 95%
